# Compound activity (PubChem BioAssay)
# TRPC6 inhibitor: mouse TRPC6 channel inhibitors, primary screen, cell-based, HEK293, membrane potential dye | Short transient receptor potential channel 6 (Mus musculus), Q61143 | ACh-evoked depolarization; active compounds read low | B-score at 10 µM | 310,000 tested, 1.1% active;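 active = B-score under library mean minus 3 SD, initial fluorescence not abnormally high, positive integrated signal ratio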;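 note: B-score derived from integrated fluorescence ratio over the kinetic read; more negative B-score means stronger inhibition of depolarization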
# Target sequence (Q61143 whole entry, looked up): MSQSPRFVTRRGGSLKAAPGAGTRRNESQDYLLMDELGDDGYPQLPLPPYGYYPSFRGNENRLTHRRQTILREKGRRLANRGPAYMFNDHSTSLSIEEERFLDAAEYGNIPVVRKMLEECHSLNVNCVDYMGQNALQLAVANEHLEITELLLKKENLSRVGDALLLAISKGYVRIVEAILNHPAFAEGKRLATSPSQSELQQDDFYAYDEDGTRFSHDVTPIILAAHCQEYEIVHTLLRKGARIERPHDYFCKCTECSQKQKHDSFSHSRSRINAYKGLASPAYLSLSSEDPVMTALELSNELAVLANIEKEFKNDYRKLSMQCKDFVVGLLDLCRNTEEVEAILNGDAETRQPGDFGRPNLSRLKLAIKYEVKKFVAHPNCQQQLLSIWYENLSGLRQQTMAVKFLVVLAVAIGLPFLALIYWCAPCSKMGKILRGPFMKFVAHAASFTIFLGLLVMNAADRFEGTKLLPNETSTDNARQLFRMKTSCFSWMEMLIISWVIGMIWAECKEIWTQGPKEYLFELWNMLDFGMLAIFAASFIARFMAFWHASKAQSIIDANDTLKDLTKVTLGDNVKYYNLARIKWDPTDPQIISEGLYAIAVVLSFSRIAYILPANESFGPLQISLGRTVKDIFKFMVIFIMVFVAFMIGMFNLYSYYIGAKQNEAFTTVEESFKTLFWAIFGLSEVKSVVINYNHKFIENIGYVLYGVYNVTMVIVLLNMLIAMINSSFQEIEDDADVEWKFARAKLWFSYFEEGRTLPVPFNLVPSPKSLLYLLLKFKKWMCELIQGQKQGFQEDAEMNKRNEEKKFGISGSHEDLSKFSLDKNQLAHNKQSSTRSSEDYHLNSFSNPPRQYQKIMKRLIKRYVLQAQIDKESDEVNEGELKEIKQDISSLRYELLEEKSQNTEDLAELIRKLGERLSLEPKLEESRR
# TRPC6 activator: mouse TRPC6 channel activators, primary screen, cell-based, HEK293, membrane potential dye; 310,000 tested, 0.13% active; Short transient receptor potential channel 6 (Mus musculus), Q61143; HEK293-TRPC6 membrane potential dye fluorescence; active compounds read high; B-score at 10 µM;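 active = B-score of the integrated fluorescence ratio above library mean plus 3 SD, and starting fluorescence ratio within library mean plus 5 SD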;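 note: higher score means more depolarization so channel activation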
# TRPC4 act: activators of mouse TRPC4 channel, primary screen, Fluo4 calcium, HEK293 TRPC4beta/mu-opioid cells | Short transient receptor potential channel 4 (Mus musculus), Q9QUQ5 | Fluo4 calcium fluorescence; active compounds read high | B-score at 10 µM | 310,000 tested, 0.49% active;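 active = B-score above 5 SD of library B-scores, and initial fluorescence ratio not above library mean plus 5 SD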;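 note: positive B-score marks a calcium rise read as TRPC4 activation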
#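 Assay system: HEK293 cells stably co-expressing mouse TRPC4beta and mu-opioid receptor / Timing: Fluo4 dye loading 45 min at room temperature, 110 s recording / Signal: Fluo4 calcium-sensitive dye fluorescence, kinetic, 1 Hz baseline / Read-out: integrated baseline-normalised fluorescence ratio, converted to per-well B score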
# TRPC4 inh: inhibitors of mouse TRPC4 channel, primary screen, Fluo4 calcium, HEK293 TRPC4beta/mu-opioid cells; Short transient receptor potential channel 4 (Mus musculus), Q9QUQ5; DAMGO-evoked Fluo4 calcium flux; active compounds read low; B-score at 10 µM; 300,000 tested, 0.39% active; AID 2247, 2010;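 active = B-score over 3 SD under the library average, no early fluorescence shift, positive overall ratio signal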
#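 Assay system – HEK293 line stably carrying TRPC4beta and mu-opioid receptor · Doses – single dose · Detection – Fluo4 calcium-dye fluorescence, kinetic read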
# TRPC4 potent: positive allosteric modulators of TRPC4, primary screen, cell-based, mouse TRPC4beta, HEK293 mu-opioid, Fluo-4 calcium; Short transient receptor potential channel 4 (Mus musculus), Q9QUQ5; B-score at 10 µM; AID 2227, 2009; 310,000 tested, 0.42% active; DAMGO EC20, Fluo-4 Ca2+ flux; active compounds read high;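 active = B-score of calcium response area above 5 SD of library B-scores, with initial fluorescence ratio within 5 SD of library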;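 note: B-score of integrated fluorescence ratio over time as area under calcium response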
# TRPC4 spec 2: second check of whether TRPC6 inhibitors also affect mouse TRPC4 | shares compounds with TRPC6 inhibitor | HEK293 TRPC4/MOR, membrane potential dye fluorescence; channel activated by saturating DAMGO dose | inhibition, % at 10 µM | 920 tested, 42% active | AID 2776;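 active = compounds whose fluorescence signal differed from control wells by over 3 SD, either direction, in both duplicate plates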
# TRPC4 spec: mouse TRPC4 modulation by TRPC6 hits, confirmation, selectivity assay for TRPC6 inhibitor project, cell-based, HEK293 TRPC4/mu-opioid, membrane potential dye. shares compounds with TRPC6 inhibitor. 920 tested, 61% active. membrane potential fluorescence. activity change, negative = inhibition, % at 10 µM;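 active = rise or fall in signal beyond 3 SD of buffer-only wells in both replicate plates, either sign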;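 note: integrated kinetic ratio of fluorescence range over baseline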
# HEK293 MPD ctr 2-1: nonspecific membrane potential effects, parental HEK293, confirmation, counter-screen for TRPC6 inhibitor project, cell-based, second counter screen; shares compounds with TRPC6 inhibitor; parental HEK293 membrane potential dye fluorescence; maximal acetylcholine challenge after compound addition; signal change vs control, % at 10 µM; 920 tested, 31% active; AID 2779, 2010;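 active = membrane potential signal moving either way by over 3 SD of the maximum-effect control, in both duplicate plates, meaning non-specific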
# HEK293 MPD ctr-1: membrane potential modulation in parental HEK293, confirmation, counter-screen for TRPC6 inhibitor project, cell-based; shares compounds with TRPC6 inhibitor; parental HEK293 membrane potential dye fluorescence; membrane potential signal change, % at 10 µM; 920 tested, 60% active;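 active = membrane potential signal shifting up or down by more than 3 SD of buffer-only wells, on both duplicate plates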
# HEK293 MPD ctr-2: parental HEK293 membrane potential modulation, confirmation, counter-screen for TRPC6 modulator project, cell-based. shares compounds with TRPC6 inhibitor. membrane potential dye fluorescence. membrane potential signal change, % at 10 µM. 2,400 tested, 51% active. AID 488924, 2010;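 active = membrane potential signal moves up or down beyond 5 SD from buffer-only wells, on both duplicate plates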
# HEK293 MPD ctr 2-2: second counter-screen for TRPC6 modulators: effect in parental HEK293 cells; shares compounds with TRPC6 inhibitor; membrane potential dye fluorescence; after compound, maximal acetylcholine stimulation; inhibition, % at 10 µM; 2,400 tested, 14% active; AID 488926;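 active = membrane potential signal drops by more than 5 SD from the mean control signal, in both duplicate plates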;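 note: plate controls were acetylcholine ECmax control wells for no effect and buffer only wells for full effect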
# TRPC4 ctr mod: TRPC4 modulation by TRPC6 hit compounds, confirmation, selectivity assay for TRPC6 modulator project, cell-based, HEK293 TRPC4/mu-opioid, membrane potential dye, mouse. shares compounds with TRPC6 inhibitor. membrane potential fluorescence. percent change from control (negative = decrease, positive = increase), % at 10 µM. 2,400 tested, 69% active. AID 488927, 2010;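 active = membrane potential signal moved up or down beyond 5 SD of buffer control wells, in both duplicate plates, actives on both sides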;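 note: plate controls were assay buffer wells for no effect and DAMGO maximal-effect wells for full effect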
# TRPC4/MOR inh 2: second selectivity test of TRPC6 modulators against mouse TRPC4. HEK293 TRPC4/mu-opioid, membrane potential dye fluorescence; stimulated with maximal-effect DAMGO. AID 488928. shares compounds with TRPC6 inhibitor. inhibition, % at 10 µM. 2,400 tested, 55% active;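 active = drop in membrane potential signal beyond 5 SD of the control wells in both duplicate plates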;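 note: TRPC4 counter screen for TRPC6 hits run under conditions tuned for TRPC6 not TRPC4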
# TRPC6 block conf: mouse TRPC6 channel inhibitors, confirmation, HEK293 cells, membrane potential dye, duplicate | shares compounds with TRPC6 inhibitor | ACh-evoked depolarization | inhibition, % at 10 µM | 3,300 tested, 43% active | AID 488960, 2010;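 active = fluorescence ratio falls more than 5 SD below the full-stimulation control mean, in both duplicate runs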;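 note: integrated fluorescence ratio of peak minus minimum over baseline after agonist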
# TRPC6 act conf: mouse TRPC6 channel activators, confirmation, HEK293 cells, membrane potential dye, duplicate | shares compounds with TRPC6 inhibitor | HEK293-TRPC6 membrane potential dye fluorescence, FDSS | activation, % at 10 µM | 2,800 tested, 11% active | AID 488961, 2010;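 active = ratio signal rise beyond 5 SD above unstimulated control wells' mean, seen in both duplicate runs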;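 note: plate controls were buffer EC0 wells for no effect and acetylcholine ECmax response for full effect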
# The depositor's hits bear a star; i = inactive; nt = no result shown. Rows were chosen to be rich in hits. Some 2.3% of all compounds tested hit in one or more screens of this group.
SMILES,TRPC6 inhibitor,TRPC6 activator,TRPC4 act,TRPC4 inh,TRPC4 potent,HEK293 MPD ctr-2,HEK293 MPD ctr 2-2,TRPC4 ctr mod,TRPC4/MOR inh 2,TRPC6 block conf,TRPC6 act conf,others
Cc1ccc(C23CC4CC(CC(CN)(C4)C2)C3)cc1,-7.52*,i,i,i,i,nt,nt,nt,nt,i,i,TRPC4 spec 2=42.0%*;TRPC4 spec=-11.3%*;HEK293 MPD ctr 2-1=i;HEK293 MPD ctr-1=-176.5%*
CC1C(=O)N2CCCc3cc(S(=O)(=O)NCc4ccccc4Cl)cc1c32 (stereo not given),i,i,i,i,i,nt,nt,nt,nt,nt,nt,
COc1ccc(C2C3=C(CC(C)(C)CC3=O)Oc3ncn(CC(C)C)c(=N)c32)cc1 (stereo not given),i,i,i,i,i,nt,nt,nt,nt,nt,nt,
CC1(C)C(CSc2nc3ccccc3[nH]2)C1(Cl)Cl (stereo not given),i,i,i,i,i,nt,nt,nt,nt,nt,nt,
Cc1ccc(-c2nn(-c3cccc(F)c3)cc2CN2CCN(c3ccccn3)CC2)o1,i,i,i,i,i,nt,nt,nt,nt,nt,nt,
CCOC(=O)N1CCC(N2CCN(Cc3ccccc3)C(CCO)C2)CC1 (stereo not given),i,i,i,i,i,nt,nt,nt,nt,nt,nt,
O=C(NC1CC1)C1CCN(C2CCN(C(=O)CCOc3ccccc3)CC2)CC1,i,30.2*,i,i,i,245.5%*,i,75.5%*,i,i,66.0%*,
CCOC(=O)c1cnc2ccc(Br)cc2c1NCCO,i,i,i,i,i,nt,nt,nt,nt,nt,nt,
CCOC(=O)c1sc(=S)n(-c2ccccc2)c1SC,i,i,i,i,i,nt,nt,nt,nt,nt,nt,
S=C(NC1CCCCC1)N1CCN(C/C=C/c2ccccc2)CC1,i,i,i,i,i,nt,nt,nt,nt,nt,nt,
CCOc1ccc(N(C)S(=O)(=O)c2ccc3[nH]cc(C(=O)NCC(OC)OC)c(=O)c3c2)cc1,-5.49*,i,i,i,i,i,i,i,i,i,i,
Cc1ccccc1CN1CCN(C(=O)CC(C)C)CC1,i,i,i,i,i,nt,nt,nt,nt,nt,nt,
COCCN(C(=O)c1csnn1)C(C(=O)NC1CCCCC1)c1ccccc1F (stereo not given),i,i,i,i,i,nt,nt,nt,nt,nt,nt,
CN1CCN(c2ccc(NC(=O)c3ccc(Oc4ccccc4)cc3)cc2)CC1,-6.19*,i,i,i,i,i,i,i,58.5%*,47.5%*,i,
CCC1CCCCN1CCn1c(=S)[nH]c2cc(OC)c(OC)cc2c1=O (stereo not given),-6.26*,i,i,i,i,i,i,10.0%*,27.5%*,i,i,
CN1CCc2c(sc(NC(=O)c3ccc(S(=O)(=O)N4CCCCCC4)cc3)c2C(N)=O)C1,-6.45*,i,i,i,i,i,i,-69.0%*,i,i,i,
O=c1c(Cc2ccc(F)cc2)c(O)ccn1Cc1cccc(Cl)c1,i,i,i,i,i,nt,nt,nt,nt,nt,nt,
COc1ccc(S(=O)(=O)N2CCN(c3ccc4nnc(-c5ccc(F)cc5)n4n3)CC2)cc1,-6.78*,i,i,i,i,nt,nt,nt,nt,i,i,TRPC4 spec 2=i;TRPC4 spec=i;HEK293 MPD ctr 2-1=i;HEK293 MPD ctr-1=i
Cc1cccc(N(CC(=O)NC2CCCCC2)C(=O)c2c(C)noc2C)c1,-5.97*,i,i,i,i,118.0%*,i,24.5%*,30.5%*,i,nt,
Cc1cccc(-n2nnnc2SCC(=O)Nc2ccc(N3CCN(C)CC3)cc2)c1,-5.68*,i,i,i,i,i,i,i,54.0%*,i,i,
O=C1CN(S(=O)(=O)c2ccc([N+](=O)[O-])cc2)CC(=O)N1,i,i,i,i,i,nt,nt,nt,nt,nt,nt,
Cc1cc(C)cc(NC(=O)C2C3C=CC4(O3)C2C(=O)N(CCN2CCCCC2)C4C(=O)NC2CCCCC2)c1 (stereo not given),i,i,i,i,i,nt,nt,nt,nt,nt,nt,
COc1ccc(/C=N/n2c(C)nc3ccccc3c2=O)cc1OC,-6.27*,i,i,i,i,i,i,i,i,i,i,
O=C(OCc1csc(-c2ccccc2)n1)c1ccc(O)cc1,-10.2*,i,i,i,i,nt,nt,nt,nt,72.5%*,nt,TRPC4 spec 2=i;TRPC4 spec=-9.2%*;HEK293 MPD ctr 2-1=i;HEK293 MPD ctr-1=i
FC(F)(F)c1cccc(Cn2nnnc2-c2cccc(C(F)(F)F)c2)c1,i,i,i,i,i,nt,nt,nt,nt,nt,nt,
